Results taken from PMC7574157 (Investigational new drugs, 2016).

Columns and labels:
Population PK analysis = type: in vivo, human
Procedure, shortened: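 Oral dosing; patients fasted 1 h before and 2 h after. Sparse plasma samples were taken pre-dose and 1–3 h post-dose on days 29, 43 and 99, with richer sampling on the intermittent schedule. Two-compartment model with first-order absorption and elimination, fitted by first-order conditional estimation with interaction. It estimated clearance, intercompartment clearance, central/peripheral volumes, absorption rate, inter-subject variability and residual error, and explored covariates.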

patients [1] = details: cited from earlier work
patients [2] = details: cited from earlier work; remark: listed apart in the source
[3] = GSK458 as mono-therapy, estimate (SD)

Compound | Clearance, CL/F (Population PK analysis; [3]) | Volume of central compartment Vc/F (Population PK analysis; [3]) | Volume of peripheral compartment Vp/F (Population PK analysis; [3]) | Vd (Population PK analysis; human, in vivo, oral) | clearance (Population PK analysis; human, in vivo, oral) | PK of GSK458 alone versus in combination with trametinib (post hoc estimates) (Population PK analysis; in vivo) | Inter-compartment clearance (Population PK analysis; population PK model of GSK458) | Inter-individual variability on central volume (Population PK analysis; population PK model of GSK458) | Inter-individual variability on clearance (Population PK analysis; population PK model of GSK458) | Peripheral volume of distribution (Population PK analysis; population PK model of GSK458) | Most frequently reported treatment-related adverse events, single agent (patients [1]) | Maximum tolerated dose (MTD), single agent (patients [1]; once daily) | Most frequently reported treatment-related toxicities, single agent (patients [2]) | Plasma half-life (patients [2]; no reference given) | Recommended phase II dose (RP2D), single agent (patients [2]; once daily)
COc1ncc(-c2ccc3nccc(-c4ccnnc4)c3c2)cc1NS(=O)(=O)c1ccc(F)cc1F [GSK458] | 3.88 (1.9) L/h | 17.81 (17.4) L | 54.67 (48.7) L | 8.95 L | 54.2 mL/min | No significant difference was observed | 2.71 L/h | ~97% | approximately 53% | 38.4 L | diarrhea, fatigue, nausea, decreased appetite, vomiting, and hyerpglycemia | 2.5 mg | – | – | –
CC(=O)Nc1cccc(-n2c(=O)n(C3CC3)c(=O)c3c(Nc4ccc(I)cc4F)n(C)c(=O)c(C)c32)c1 [trametinib] | – | – | – | – | – | – | – | – | – | – | – | – | rash or acneiform dermatitis, diarrhea, fatigue, nausea, and vomiting | five days | 2 mg
